We go through 92 compounds from PubChem BioAssay AID1885 (Broad Institute, 2009).

About 4,400 (1.5%) of roughly 300,000 compounds were called active.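 The calls were made as follows: active = mean inhibition across valid replicates above about 55% (limit read from the data); inconclusive = mean below that limit but half or more replicates reach it; inactive = mean below it, under half of replicates reach it.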 The list comes from a sample in which actives are over-represented; it also holds similar structures and randomly drawn compounds.

A short description of this test: Trypanosoma cruzi replication blockers in host cells – luminescence, NIH3T3 host cells, primary screen (AID 1885).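 Also: signal also drops with host cell toxicity which is not excluded here; 0% = plate median of DMSO wells and 100% = zero luminescence signal; higher percent means less beta-gal luminescence so fewer parasites.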 As to conditions: T. cruzi beta-gal in NIH3T3, luminescence, 90 h; active compounds read high; concentration not given here. A digest of the protocol: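 System: Mouse NIH/3T3 fibroblasts infected with β-gal-expressing T. cruzi Tulahuen C4 | Quantity: NIH/3T3 cells, 5,000 per well | Reagent: 5000 reporter trypomastigotes per well | Dosing: Compound pinned at 50 nL/well, DMSO | Schedule: 3 h host attachment, then at least 90 h co-culture | Detection: GalScreen luminescence, 60 min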
As for `CC(=O)CC(CC(=O)NC1CCCCC1)c1ccccc1` (configuration not stated), the inhibition was -21.8% (inactive).

For the compound `CCN(Cc1ccccc1)S(=O)(=O)c1cc2c3c(c1)CCN3C(=O)CC2`, the inhibition was -1.06% (inactive).

For the compound `COc1cc(C2/C(=C(\O)c3ccc4c(c3)CC(C)O4)C(=O)C(=O)N2c2nnc(C)s2)cc(OC)c1OC` (configuration not stated), the inhibition is -5.79% (inactive).

Take `CC1(C)CC(=O)c2c(n(S(=O)(=O)c3ccccc3)c3ccc(NS(=O)(=O)c4ccccc4)cc23)C1`: the inhibition is 63.5% (active).

For the compound `O=C(Nc1cccc2cccnc12)c1cccc(Cl)c1`, the inhibition was -33.4% (inactive).

Consider `CCOC(=O)COc1ccc([N+](=O)[O-])cc1`, for which the inhibition was -3.58% (inactive).

Regarding `O=S(=O)(NCCS(=O)(=O)N1CCN(c2ccccc2)CC1)c1ccc(F)cc1`, the inhibition was -2.33% (inactive).

As to `COc1ccc(-c2nc3c(s2)CCc2onc(-c4ccc(Br)cc4)c2-3)cc1`, the inhibition is -2.05% (inactive).

Take `O=C(CC1SC(N2CCCC2)=NC1=O)Nc1ccc(C(=O)NCCc2ccc(F)cc2)cc1` (configuration not stated): the inhibition was -6.73% (inactive).

Turning to `O=C(N/N=C/c1ccc([N+](=O)[O-])o1)c1cn(-c2ccccc2)nc1-c1ccc(F)cc1`, the inhibition was 69.4% (active).

Consider `COC(=O)C(C)Sc1ccc2nnc(-c3cccc(F)c3)n2n1` (configuration not stated), for which the inhibition is 19% (inactive).

Consider `Cc1cccc(C(=O)OC(C)CN2CCCC2)c1` (configuration not stated), for which the inhibition is -8.01% (inactive).

Turning to `C=C(C)COc1ccc(-c2n[nH]c(C)c2-c2ccccc2)c(O)c1`, the inhibition was -19.2% (inactive).

In the case of `COc1ccccc1CCNC(=O)C1CCN(C(=O)/C=C/c2ccccc2)CC1`, the inhibition is -2.7% (inactive).

In the case of `Cc1ccc(NS(=O)(=O)c2ccc(C)c(NC(=O)COc3ccc4ccccc4c3)c2)c(C)c1`, the inhibition was 30.6% (inactive).

For `O=C1CN(C(=O)COc2c(Cl)cccc2Cl)c2ccccc2N1`, the inhibition was -8.97% (inactive).

For the compound `CCN(CC(=O)Nc1cc(Cl)ccc1C)C(=O)CSCc1ccc(C)cc1`, the inhibition was 7.73% (inactive).

Regarding `CN1CCc2nc(SC(C(=O)O)c3ccccc3)c(C#N)c(-c3cccs3)c2C1` (configuration not stated), the inhibition is 64.4% (active).

For `COc1cccc(CNCCc2c[nH]c3ccccc23)c1OCc1ccccc1F`, the inhibition was 39.3% (inactive).

Turning to `N#CCCN(C(=O)COC(=O)c1ccc(S(=O)(=O)N2CCCCCC2)cc1)c1ccccc1`, the inhibition was -2.09% (inactive).

For `COc1cc(C(=O)NCC(=O)NCCSc2ccc(Br)cc2)cc(OC)c1OC`, the inhibition was -6.77% (inactive).

Regarding `CC(=O)c1sc(N/N=C\c2ccc(C)cc2)nc1C`, the inhibition was -6.96% (inactive).

On to `Cc1ccc(S(=O)(=O)n2cccc2CO)cc1`, for which the inhibition is -12.2% (inactive).

On to `CCOc1ccc(S(=O)(=O)Nc2ccc(C(=O)NCCCN3CCCC3=O)cc2)cc1`, for which the inhibition was 3.32% (inactive).

Consider `CN(CCOc1ccccc1)C(=O)c1cc(COc2c(F)cccc2F)on1`, for which the inhibition is -2.25% (inactive).

As to `Cc1ccc(CN(Cc2cccnc2)C(=S)Nc2cc(Cl)ccc2C)cc1`, the inhibition is 77.2% (active).

`N#Cc1ccccc1NC(=O)COc1c(Br)cc(Br)c2cccnc12`: the inhibition is -12.8% (inactive).

Turning to `O=C(COC(=O)c1c2c(nc3ccccc13)/C(=C\c1cccs1)CCC2)Nc1ccccc1Cl`, the inhibition was 54.9% (active).

In the case of `c1ccc(CCc2nc(-c3ccncc3)no2)cc1`, the inhibition was -6.81% (inactive).

Regarding `CCCCn1c(N)c(N(Cc2ccccc2OC)C(=O)COc2cc(C)ccc2Cl)c(=O)[nH]c1=O`, the inhibition is 6.73% (inactive).

As to `COc1ccc(CNc2ccc3c(c2)CCC3)cc1OC`, the inhibition is 65.6% (active).

Take `CCc1ccccc1NC(=O)NCCN1CCCCC1`: the inhibition is 1.39% (inactive).

In the case of `CC(NC(=O)CSc1nc2c(cc1C#N)CN(C)CC2)c1ccccc1` (configuration not stated), the inhibition is 1.88% (inactive).

`CCC(C(=O)NCc1ccc(OC)cc1)n1nc(C)n2c(cc3occc32)c1=O` (configuration not stated): the inhibition was -2.81% (inactive).

Take `Cc1nc(NC(=O)c2cccc(Cl)c2)sc1-c1csc(Nc2cccc(Cl)c2)n1`: the inhibition is -1.87% (inactive).

For the compound `CCC(=O)Nc1nc2ccccc2n1Cc1ccccc1C`, the inhibition is 45.5% (inactive).

Turning to `O=C(O)c1ccccc1CSc1nc2ccccc2s1`, the inhibition was -11.7% (inactive).

On to `COc1ccc(CC(=O)Nc2ccc3c(c2)CCC3)cc1S(=O)(=O)N1CCOCC1`, for which the inhibition was -10.7% (inactive).

As for `O=C(NCC1CCN(Cc2ccccc2Cl)CC1)Nc1cccc(Cl)c1`, the inhibition is 49.4% (inactive).

Consider `COc1cc(C(=O)N2CCN(C3CCC(C)CC3)CC2)cc(OC)c1OC` (configuration not stated), for which the inhibition is 25.8% (inactive).

Take `COc1ccc(CN2CCCC(C(=O)N3CCCCC3)C2)cc1` (configuration not stated): the inhibition was 27.2% (inactive).

For the compound `CCOc1ccc(NC(=O)CCC(=O)N/N=C/c2ccc([N+](=O)[O-])s2)cc1`, the inhibition is 50.6% (inactive).

As for `CCn1c2c(c3ccc(OC)cc31)CCCC2=O`, the inhibition was -5.03% (inactive).

For `Cc1ccc(S(=O)(=O)NCCC(=O)NNC(=O)C2COc3ccccc3O2)cc1` (configuration not stated), the inhibition was 1.4% (inactive).

In the case of `CCCCCCCCCCOC(=O)Cn1c(COc2ccc(C)cc2)[n+](C)c2ccccc21`, the inhibition was 46.2% (inactive).

As for `O=C(Cn1cnc2cc([N+](=O)[O-])ccc2c1=O)NC(=O)NCc1ccccc1`, the inhibition is 62.3% (active).

In the case of `Cn1c(=O)c(=O)n(C)c2cc(S(=O)(=O)NCCN3CCN(c4ccccc4F)CC3)ccc21`, the inhibition was 56% (active).

For `CCCc1nc2c(c(=O)c3ccccc3n2C)c(=O)n1C1CCCCCC1`, the inhibition was 22.4% (inactive).

Take `COc1ccc(NC(=O)CN(C)C(=O)CC2CCCCC2)cc1`: the inhibition was -3.55% (inactive).

`Cn1c(CCc2ccccc2)nnc1SCC(N)=O`: the inhibition is -8.67% (inactive).

For the compound `CCn1nc(C)c(NC(=O)/C=C/c2ccc(OC)c(COc3ccc(Br)cc3)c2)c1C`, the inhibition is 68.5% (active).

`CC(C)c1ccc(NC(=S)NNc2ccc(Cl)c(C(=O)O)c2)cc1`: the inhibition is 14.4% (inactive).

Take `CCc1c(C)nc2c(-c3ccccc3)c(C)nn2c1Nc1ccc(NC(C)=O)cc1`: the inhibition is 54.5% (active).

As for `CCCOc1ccc(C(=O)NCCc2ccccc2)cc1`, the inhibition is 9.57% (inactive).

Turning to `COc1ccc(C(=O)/C=C/c2ccc(-c3ccccc3)cc2)cc1CSCC(=O)O`, the inhibition is -21% (inactive).

Consider `S=C(NCc1ccc(Cl)cc1)NC12CC3CC(CC(C3)C1)C2`, for which the inhibition is 57.1% (active).

With `O=C(CCc1ccccc1)Nc1ncc([N+](=O)[O-])s1`, the inhibition was 86.1% (active).

With `O=C(CSc1nnnn1-c1ccc(O)cc1)N1N=C(c2ccc3ccccc3c2)CC1c1ccccc1` (configuration not stated), the inhibition is 71.2% (active).

On to `CC1CCCCN1S(=O)(=O)c1ccc(S(=O)(=O)N(CC(=O)Nc2ccccc2)Cc2cccs2)cc1` (configuration not stated), for which the inhibition is 57.2% (active).

In the case of `CCCNC(=O)CCc1c(C)nc2c(c(C)nn2-c2ccccc2)c1C`, the inhibition is 28% (inactive).

Turning to `CC(C)CN(C(=O)COC(=O)c1ccc2ccccc2c1)c1c(N)n(Cc2ccccc2)c(=O)[nH]c1=O`, the inhibition is 2.62% (inactive).

In the case of `COc1ccc(C(=O)COC(=O)COc2ccc(C)c(C)c2)cc1`, the inhibition is 4.19% (inactive).

Regarding `CCCOc1ccc(NC(=O)C2OC3OC(C)(C)OC3C3OC(C)(C)OC23)cc1` (configuration not stated), the inhibition is 4.62% (inactive).

With `COC(=O)c1cnc(Nc2cc(C)ccc2OC)c2ccccc12`, the inhibition was -8.82% (inactive).

`COc1cc(OC)c(C(=O)OC(C)C(=O)Nc2cc(C(F)(F)F)ccc2Cl)cc1OC` (configuration not stated): the inhibition was 18.6% (inactive).

`CN(C1CCS(=O)(=O)C1)S(=O)(=O)c1ccc2ccccc2c1` (configuration not stated): the inhibition was -3.79% (inactive).

As for `O=C(NCCN1CCOCC1)c1ccc(/C=C2\Sc3ccccc3N(Cc3ccc(F)cc3)C2=O)cc1`, the inhibition is 10.9% (inactive).

For the compound `Brc1ccc(-c2csc(N/N=C/c3cccnc3)n2)cc1`, the inhibition is 69.8% (active).

As to `CCOc1ccc(C(=O)CCC(=O)NC2=NCCS2)cc1`, the inhibition was 10.9% (inactive).

In the case of `COc1ccc(S(=O)(=O)N2CCSCC2)cc1`, the inhibition is 5.81% (inactive).

As to `O=C(Nc1ccccc1N1CCCC1)c1ccc(F)c(S(=O)(=O)N2CCOCC2)c1`, the inhibition was -5.53% (inactive).

`CN(C(=O)CN1C(=O)NC(C)(CCc2ccccc2)C1=O)c1ccccc1` (configuration not stated): the inhibition was -3.39% (inactive).

In the case of `COc1ccc(Oc2c(Cl)cnn(-c3ccccc3)c2=O)cc1`, the inhibition is -11.4% (inactive).

For `COc1ccc(/C=C/C(=O)NC(=S)NN2CCCCC2c2cccnc2)cc1` (configuration not stated), the inhibition was 42.1% (inactive).

With `CC1CCN(C(=O)c2cccc(S(=O)(=O)N3CCCc4ccccc43)c2)CC1`, the inhibition is 12.1% (inactive).

For `CCCSc1nc2sc3c(c2c(=O)n1-c1ccc(OC)cc1)CCN(C)C3`, the inhibition is 57.4% (active).

`CCOC(=O)CNc1nc(Cl)nc(Nc2ccc(OC)cc2OC)n1`: the inhibition is -0.745% (inactive).

Turning to `CCn1c(/C=C/c2ccc([N+](=O)[O-])o2)nc2ccccc2c1=O`, the inhibition was 85.9% (active).

With `CC(C)(C)NC(=O)Cn1cnc([N+](=O)[O-])n1`, the inhibition is 50.4% (inactive).

For `Cc1nc(N2CCN(c3ccccn3)CC2)c2c(C)c(C(=O)Nc3ccc(F)c(Cl)c3)sc2n1`, the inhibition is 3.99% (inactive).

As to `COc1ccc(NS(=O)(=O)c2cc(NC(=O)C3CCCCC3)ccc2N2CCOCC2)cc1`, the inhibition was 8.84% (inactive).

Take `C=CCc1cc(C)ccc1OCCCn1ccnc1`: the inhibition is 36.6% (inactive).

Consider `CSc1n[nH]c(=S)n1N`, for which the inhibition is -10.3% (inactive).

Regarding `Cc1c(C)n2c(SCC(=O)NC3CCCC3)nnc2[nH]c1=O`, the inhibition is -14.6% (inactive).

`COc1ccc(CSc2nc(N3CCOCC3)c3c(c2C#N)CC(C)(C)OC3)cc1`: the inhibition was 60.5% (active).

For the compound `Cc1nnc(N/N=C/C2CC=CCC2)[nH]c1=O` (configuration not stated), the inhibition was 0.195% (inactive).

`COC(=O)C1(C)NC(c2ccc(F)cc2)C2C(=O)N(c3ccccc3)C(=O)C21` (configuration not stated): the inhibition was -17.7% (inactive).

In the case of `CC(=O)/C(=N\Nc1ccc(Cl)cc1Cl)Sc1cccc2cccnc12`, the inhibition was 67.6% (active).

As to `CC(C(=O)NCC1CCCCC1)N(C)Cc1cccc(Cl)c1` (configuration not stated), the inhibition was 10.6% (inactive).

`COc1ccc(CNS(=O)(=O)c2cc3c4c(c2)CCN4C(=O)CC3)cc1`: the inhibition was -11.2% (inactive).

`COc1cccc2sc(N(CCCN(C)C)C(=O)CCS(=O)(=O)c3ccccc3)nc12`: the inhibition was -2.98% (inactive).

`CN1C(C(=O)NCC2CC2)CC2Cn3c(nc4ccccc43)C21` (configuration not stated): the inhibition is -19% (inactive).

The inhibition is the drop in the measured response relative to a control, in per cent.
